Screens from PubChem.
DNMT1 inh: DNMT1 (human) enzyme inhibition; P26358; DNMT1 molecular beacon, Hinp1I cleavage, fluorescence; inhibition (reported as % activation of signal), % at 10 µM; actives 0.83% (n = 360,000); AID 588458; in the data active means inhibition above about 50%
Scp-1 inhibitor: Scp-1 (human) phosphatase inhibition | AID 493091 | actives 0.88% (n = 340,000) | Q9GZU7 | Recombinant Scp1, phosphopeptide, malachite green phosphate absorbance | inhibition, % at 20 µM;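 active means inhibition above about 50% at 20 µM, limit read from the data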;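 further: plate controls were DMSO wells with enzyme for no effect and wells lacking enzyme for full effect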
Target sequence (Q9GZU7 76-261 limits assumed): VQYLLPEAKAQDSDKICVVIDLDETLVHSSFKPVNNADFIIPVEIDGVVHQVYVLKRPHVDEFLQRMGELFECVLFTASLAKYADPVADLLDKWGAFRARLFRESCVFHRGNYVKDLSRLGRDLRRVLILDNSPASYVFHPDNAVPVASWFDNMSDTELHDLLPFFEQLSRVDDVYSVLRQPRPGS
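System: truncated SCP-1 phosphatase (76-261aa); medium: Tris acetate buffer pH 5.5 with MgCl2 and Tween-20; incubation: 45 min room-temperature reaction, 5 min colour, 30 min stabiliser; compound: single 20 µM dose, 1% DMSO; reagent: Phosphorylated 17-residue peptide substrate; read-out: % inhibition at 20 µM; technique: colorimetric free-phosphate detection, absorbance 630 nm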
LMPTP inh: LMPTP (human) inhibition; P24666; recombinant LMPTP-A, OMFP fluorogenic substrate, fluorescence intensity; inhibition, % at 20 µM; actives 0.22% (n = 360,000); AID 651560;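 active means compounds that cut the enzyme signal by at least half of the control window in the single-dose screen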;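 further: plate controls were DMSO wells with enzyme plus substrate for no effect and substrate without enzyme for full effect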
Target sequence (P24666 whole entry, looked up): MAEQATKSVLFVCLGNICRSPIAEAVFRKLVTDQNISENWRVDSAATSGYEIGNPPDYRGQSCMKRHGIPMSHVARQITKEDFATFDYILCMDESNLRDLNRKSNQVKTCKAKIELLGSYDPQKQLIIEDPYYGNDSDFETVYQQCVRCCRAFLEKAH
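Assay system: LMPTP-A enzyme. Input: 0.625 nM LMPTP-A final. Probe or stimulus: 400 µM OMFP. Compound dosing: single 20 µM dose. Schedule: 50 min dark incubation at room temperature. Detection: fluorescence intensity of OMFP turnover product. Read-out: percent inhibition versus substrate-only and uninhibited controls. Benchmarks: no-enzyme low control, uninhibited high control.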
SUMO1 PPI mod: SUMO1-SIM interaction modulation | SUMO1 binding to a labelled peptide, TR-FRET, 1 h | inhibition, % at 20 µM | actives 0.33% (n = 360,000) | AID 602429; in the data active means inhibition above about 37%
STEP block: STEP (human) phosphatase inhibition; actives 0.25% (n = 360,000); recombinant STEP, OMFP fluorogenic substrate, fluorescence; AID 588621; P54829; inhibition, % at 20 µM;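 active means inhibition at 20 µM, scaled per plate between control wells, above about 37%, limit read from the data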;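 further: 0% = DMSO with enzyme and substrate and 100% = substrate only without enzyme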
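Test system: STEP tyrosine phosphatase / Reagent: OMFP at 25 µM / Doses: 20 µM, 1% DMSO / Read-out: percent inhibition scaled to no-enzyme and uninhibited-enzyme controls, plate-pattern corrected / Detection: FITC-channel fluorescence of OMFP product / Medium: Bis-Tris buffer pH 6.0, 2.5 mM DTT, 0.005% Tween 20 / Schedule: 20 min at room temperature, dark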
CSN inh: CSN deneddylation inhibition | AID 651999 | Purified CSN, SCF-Nedd8-OG deneddylation, fluorescence polarization | inhibition, % at 12.5 µM | actives 0.38% (n = 360,000) | Q92905;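 active means pattern-corrected inhibition above about 35%, with an unprinted fluorescence ratio check between 0.5 and 1.5, limit read from the data, passing the limit was not always enough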;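 further: 0% = enzyme with substrate and 100% = substrate without enzyme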
Target sequence (Q92905 whole entry, looked up, one chain of several): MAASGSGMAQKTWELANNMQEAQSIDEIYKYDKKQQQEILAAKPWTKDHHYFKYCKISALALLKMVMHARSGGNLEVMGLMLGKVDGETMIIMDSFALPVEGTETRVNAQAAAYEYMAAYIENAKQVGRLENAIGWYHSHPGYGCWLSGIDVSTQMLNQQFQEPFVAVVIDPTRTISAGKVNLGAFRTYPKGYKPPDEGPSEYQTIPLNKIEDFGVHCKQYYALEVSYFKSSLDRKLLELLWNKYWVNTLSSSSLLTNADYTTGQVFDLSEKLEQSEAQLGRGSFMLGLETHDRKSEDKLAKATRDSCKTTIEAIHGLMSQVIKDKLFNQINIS
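Material: human Csn5 produced in HEK293T cells; Input: enzyme 0.24 nM; Reagent: SCFSkp2-Nedd8OG substrate at 10 nM final; Dosing: 12.5 µM compound; Incubation: 90 min reaction at room temperature; Detection: fluorescence polarization of the substrate; Evaluation: % inhibition of substrate cleavage by Csn5; Control set: substrate-only high control, full reaction low control.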
* hit, by the source's call; · = no result given; + = active, no number; ! = not active in a repeat. Most compounds without a hit are left out; they make up all but 1.9% or so of the library.

SMILES | DNMT1 inh | Scp-1 inhibitor | LMPTP inh | SUMO1 PPI mod | STEP block | CSN inh
O=C(NCc1cc(Br)cc(Br)c1OC(=O)c1ccccc1[N+](=O)[O-])c1ccccc1 | -2 | -13 | 3 | 20 | 0 | -2
C=CCn1c(N)c(C(=O)Nc2cccc(C)c2)c2nc3ccccc3nc21 | -47 | 0 | 3 | 6 | 3 | 5
CCOC(=O)c1sc(NC(=O)c2ccc(OC)cc2)nc1C | 0 | -2 | 1 | 55* | 0 | 0
N#CCCN(C(=O)COc1ccc(F)cc1Br)c1ccccc1F | 0 | -2 | -2 | -1 | 4 | -4
Cc1cc(=O)[nH]c(N/N=C/C=C/c2ccccc2)n1 | 0 | -4 | 0 | -26 | 1 | -3
CCCCn1c(N)c(N(CC)C(=O)C2CCC2)c(=O)[nH]c1=O | 3 | 17 | -1 | -4 | 0 | 0
Cc1cccc(C(=O)n2c(=S)nc3ccccn32)c1 | 1 | -5 | 1 | 4 | 1 | 1
O=C(CSc1nc(-c2ccc(F)cc2)nc2c1Cc1ccccc1O2)Nc1ccc(C(=O)O)cc1 | 95* | 102* | 85* | 106* | 96* | 26
NNc1ccc([N+](=O)[O-])c2[nH][nH]c(=O)c12 | 85* | · | 84* | 99* | 96* | 91
Cc1cccc(OCCOc2ccc(/C=N/NC(=O)Cc3nnc(N)s3)cc2)c1 | 41 | · | -2 | -1 | 0 | -4
Oc1ccc(C=NNC(=S)Nc2ccc(F)cc2)c(O)c1 | -5 | -10 | 1 | 53* | -5 | 8
NC1=C(Br)C(=O)c2ncccc2C1=O | 63* | 2 | 4 | -23 | 5 | 15
O=C(O)c1ccn2c(C(=O)c3ccccc3)c(-c3ccccc3)cc2c1 | 1 | -10 | 2 | -10 | 2 | 5
O=C(COc1ccc(Cl)cc1)NC1=NN(c2ccccc2)C(=O)C1 | -30 | -7 | 1 | 6 | -1 | 5
O=C(/C=C/c1ccc(Br)cc1)NC(=O)c1ccccc1O | 0 | 59* | 56* | 21 | 13 | 19
C[C@@H]1COC(=O)[C@H](NC(=O)OCC2c3ccccc3-c3ccccc32)C/C=C\C[C@@H](CC(=O)N[C@H](CO)Cc2ccccc2)C(=O)N1 | -10 | -5 | 4 | -4 | -2 | -2
CCOc1ccccc1N1CC(C(=O)NNC(=O)c2ccc(F)cc2)CC1=O (stereo not drawn) | 1 | -1 | -1 | -2 | 0 | +
Cc1nn(CC2CC2)c(=O)n1-c1ccccc1 | 0 | -7 | -1 | 3 | -2 | 5
CN(Cc1ccccc1)C1=CC(=[N+]2CCCC2)CC(C)(C)C1 | 2 | 103* | 0 | -3 | 1 | -1
Cc1cc(N/N=C/c2ccc(O)cc2)c2cccc(C)c2n1 | 37 | -1 | 57* | -1 | 2 | 0
O=C(Nc1ccc2oc(=O)ccc2c1)c1ccc(-c2ccccc2[N+](=O)[O-])o1 | -2 | 0 | 11 | 57* | 7 | 3
O=C1C=CC(=O)c2c(O)c(CO)c(CO)c(O)c21 | 114* | 85* | 93* | 118* | 94* | -7
CC(C)CCNC(=O)NC(=O)COC(=O)c1cc(S(=O)(=O)N2CCOCC2)ccc1N1CCCCC1 | -2 | 14 | 0 | 45* | 4 | 0
Cc1cccc(C)c1NC(=O)CN1CCc2ccccc2C1 | 0 | -5 | 0 | 5 | 2 | -3
O=C(Cn1cnc2sc(-c3ccccc3)cc2c1=O)NCCc1ccccc1 | 26 | 22 | 1 | 6 | 1 | 1
SMILES | DNMT1 inh | Scp-1 inhibitor | LMPTP inh | SUMO1 PPI mod | STEP block | CSN inh
COC1OC(c2ccccc2)=C(c2cnc(N)nc2)c2ccc(F)cc21 (stereo not drawn) | · | · | -1 | -3 | · | -5
COc1ccc(CNc2nc(NCc3ccc(OC)cc3)c3[nH]cnc3n2)cc1 | 4 | 12 | 78* | 3 | -1 | -4
Cc1ccc(C(=O)N/N=C/c2ccc([N+](=O)[O-])s2)cc1 | 3 | 104* | 47 | -19 | 24 | 9
CCN(CC)CCCN=C1N[C@@H](c2cccc(F)c2)C(C(=O)OC)=C(C)N1Cc1ccccc1 | -1 | 103* | -2 | -4 | 2 | 2
CCN(c1ccc(OC)cc1)S(=O)(=O)c1nnc(NC(=O)c2ccc(C)cc2)s1 | -3 | -7 | 0 | 1 | -2 | 4
O=C1CCCC(=NNC(=O)c2cc3ccccc3cc2O)C1 | -8 | -13 | -1 | -1 | 0 | 72*
Nc1ccc(N)c(C(=O)O)c1 | 117* | 96* | 81* | 105* | 96* | 17
Cc1ccc(-c2csc3ncn(CC#N)c(=O)c23)cc1C | 21 | 48 | 11 | 23 | 20 | 9
Fc1ccc(Nc2nnc(-c3ccncc3)s2)cc1Cl | 0 | · | 9 | 43* | -1 | -1
CC(C)CC(=O)c1c[nH]c(C(=O)NCCCN2CCOCC2)c1 | 3 | -8 | -1 | 45* | 1 | -1
COc1ccc2cc1Oc1ccc(cc1)CC1c3c(cc(OC)c4c3Oc3cc5c(cc3O4)CCNC5C2)CCN1C (stereo not drawn) | -32 | -1 | 77* | -27 | 1 | 4
Fc1cccc2sc(Nc3nnc(-c4ccccc4)o3)nc12 | -1 | 51* | 32 | 12 | 8 | -1
CN(C(=S)NC(=O)c1ccc(Cl)cc1)C1CCCCC1 | -4 | 70* | 72* | 5 | 20 | -2
OCCC1CN(Cc2cccn2-c2ncccn2)CCN1C1CCCC1 (stereo not drawn) | -3 | -3 | -2 | -1 | 0 | -4
NC(=O)c1ccccc1NC(=O)c1cccc(C(=O)Nc2ccccc2C(N)=O)n1 | 15 | -4 | 0 | -12 | 0 | 35*
O=C(NCc1ccc(Cl)cc1)C(=O)N/N=C/c1ccc(Br)cc1 | 24 | -5 | 1 | -1 | -1 | -15
CCOc1cc(CNc2ccc(O)cc2)ccc1OCc1ccc(Cl)cc1Cl | 80* | -2 | 22 | 52* | 16 | 44*
Cc1ccc2c(c1C)-c1c(ccc(C)c1C)C(=O)C2=O | 95* | -16 | 8 | 49* | 5 | 17
